In ChEMBL document CHEMBL4732162, “Design, synthesis and evaluation of novel ErbB/HDAC multitargeted inhibitors with selectivity in EGFR mutant cell lines” (Eur J Med Chem, 2021) one finds IC50 and inhibition data, which are given here for ten compounds.

For assay [1], the target named is Receptor tyrosine-protein kinase erbB-2 (Homo sapiens, UniProt P04626). Description: Inhibition of HER2 (unknown origin) by mobility shift assay. In outline:
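In vitro kinase activity was measured by mobility shift assay, run by a contract provider.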

A further assay has as its system SK-BR-3. Briefly: Antiproliferation activity against human SK-BR-3 cells incubated for 72 hrs by MTT assay. Format: functional, cell-based. The note with it: SK-BR-3, 72 h. Put shortly:
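MTT assay. About 0.5–1 × 10⁴ cells/well were pre-incubated 12 h at 37 °C in 5% CO₂, then exposed to a concentration series of compound for 72 h. Formazan was dissolved in DMSO and absorbance read at 490 nm. Three wells per condition, three independent experiments. IC50 is the mean ± SD from the dose-response curves.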

A further assay relates to A549. Briefly: Antiproliferative activity against human A549 cells incubated for 72 hrs by MTT assay. Format: functional, cell-based. The note with it: A549, 72 h.
The target in assay [2] is Epidermal growth factor receptor (Homo sapiens, UniProt P00533, L858R/T790M). Description: Inhibition of EGFR L858R/T790M (unknown origin) by mobility shift assay.
Chain of Epidermal growth factor receptor (Homo sapiens, UniProt P00533, L858R/T790M) (P00533 25-1210 T790M/L858R limits assumed): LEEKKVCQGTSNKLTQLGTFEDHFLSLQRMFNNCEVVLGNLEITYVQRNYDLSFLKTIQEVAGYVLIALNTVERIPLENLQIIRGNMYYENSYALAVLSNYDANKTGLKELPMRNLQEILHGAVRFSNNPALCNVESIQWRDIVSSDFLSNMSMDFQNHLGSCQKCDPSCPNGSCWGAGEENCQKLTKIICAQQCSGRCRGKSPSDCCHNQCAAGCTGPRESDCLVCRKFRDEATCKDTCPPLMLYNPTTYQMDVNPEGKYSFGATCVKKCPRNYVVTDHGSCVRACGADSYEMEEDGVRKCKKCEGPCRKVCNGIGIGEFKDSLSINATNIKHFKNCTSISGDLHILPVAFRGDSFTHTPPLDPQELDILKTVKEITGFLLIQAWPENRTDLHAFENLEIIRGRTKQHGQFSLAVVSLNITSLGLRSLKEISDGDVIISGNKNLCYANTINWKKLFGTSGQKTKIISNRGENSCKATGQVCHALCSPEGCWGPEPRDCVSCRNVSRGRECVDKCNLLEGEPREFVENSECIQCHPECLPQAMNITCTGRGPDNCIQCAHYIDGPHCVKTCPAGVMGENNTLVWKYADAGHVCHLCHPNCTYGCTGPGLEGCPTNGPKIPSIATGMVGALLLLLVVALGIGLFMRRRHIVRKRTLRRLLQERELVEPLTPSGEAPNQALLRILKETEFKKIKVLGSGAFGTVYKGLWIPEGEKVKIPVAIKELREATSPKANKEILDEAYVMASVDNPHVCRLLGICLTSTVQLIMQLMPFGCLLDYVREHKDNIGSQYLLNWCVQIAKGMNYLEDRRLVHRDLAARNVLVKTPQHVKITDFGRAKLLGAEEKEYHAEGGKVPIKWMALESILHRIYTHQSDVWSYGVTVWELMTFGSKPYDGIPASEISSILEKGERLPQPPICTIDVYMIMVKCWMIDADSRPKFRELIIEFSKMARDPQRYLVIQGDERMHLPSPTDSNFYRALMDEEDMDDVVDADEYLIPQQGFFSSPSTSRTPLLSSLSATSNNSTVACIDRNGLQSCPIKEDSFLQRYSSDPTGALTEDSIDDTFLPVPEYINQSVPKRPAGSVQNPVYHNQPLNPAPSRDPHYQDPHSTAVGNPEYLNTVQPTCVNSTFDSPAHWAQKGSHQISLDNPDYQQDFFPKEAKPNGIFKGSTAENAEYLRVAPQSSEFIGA
In assay [3] the target is Epidermal growth factor receptor (Homo sapiens, UniProt P00533, L858R). Description: Inhibition of EGFR L858R (unknown origin) by mobility shift assay.
Chain of Epidermal growth factor receptor (Homo sapiens, UniProt P00533, L858R) (P00533 25-1210 L858R limits assumed): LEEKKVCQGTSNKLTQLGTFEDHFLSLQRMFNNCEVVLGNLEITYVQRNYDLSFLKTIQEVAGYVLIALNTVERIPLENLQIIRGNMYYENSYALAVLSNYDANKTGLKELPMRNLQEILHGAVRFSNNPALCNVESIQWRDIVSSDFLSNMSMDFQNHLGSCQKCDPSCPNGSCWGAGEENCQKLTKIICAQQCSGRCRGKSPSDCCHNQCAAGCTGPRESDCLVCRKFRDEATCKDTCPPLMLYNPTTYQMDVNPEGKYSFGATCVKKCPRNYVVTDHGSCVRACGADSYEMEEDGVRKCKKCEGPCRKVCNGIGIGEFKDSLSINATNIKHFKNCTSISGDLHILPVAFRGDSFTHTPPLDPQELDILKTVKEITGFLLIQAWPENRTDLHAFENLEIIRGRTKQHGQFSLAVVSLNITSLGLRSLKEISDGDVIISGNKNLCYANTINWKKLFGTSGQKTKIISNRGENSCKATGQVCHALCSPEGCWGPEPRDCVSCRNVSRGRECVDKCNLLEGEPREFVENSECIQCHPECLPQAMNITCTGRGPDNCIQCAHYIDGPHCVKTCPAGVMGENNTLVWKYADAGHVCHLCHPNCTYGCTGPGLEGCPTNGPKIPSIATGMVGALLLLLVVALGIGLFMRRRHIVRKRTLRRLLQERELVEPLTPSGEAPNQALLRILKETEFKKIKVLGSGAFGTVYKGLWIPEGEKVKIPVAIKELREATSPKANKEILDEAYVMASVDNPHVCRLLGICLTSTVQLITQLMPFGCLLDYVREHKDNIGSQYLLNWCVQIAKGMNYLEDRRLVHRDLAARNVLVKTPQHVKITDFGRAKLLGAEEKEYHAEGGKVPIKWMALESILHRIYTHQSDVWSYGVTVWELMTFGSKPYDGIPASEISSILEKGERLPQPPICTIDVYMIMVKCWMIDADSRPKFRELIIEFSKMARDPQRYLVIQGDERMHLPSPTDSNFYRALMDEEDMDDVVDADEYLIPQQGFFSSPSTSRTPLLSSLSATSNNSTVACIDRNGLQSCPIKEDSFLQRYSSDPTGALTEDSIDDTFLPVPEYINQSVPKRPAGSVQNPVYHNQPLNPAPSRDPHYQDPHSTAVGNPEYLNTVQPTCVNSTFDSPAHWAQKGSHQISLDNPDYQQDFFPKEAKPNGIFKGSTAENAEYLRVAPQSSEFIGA
The subject of the next assay is FHC. Description: Cytotoxicity against human FHC cells assessed as reduction of cell viability incubated for 72 hrs by MTT assay. The format is ADME, cell-based.
The next assay deals with L02. Briefly: cytotoxicity against human HL-7702 cells assessed as reduction of cell viability incubated for 72 hrs by MTT assay. The note with it: L02, 72 h. The format is ADME, cell-based. In general terms: Formazan colour is commonly taken as a measure of viable cells.
Assay [4] addresses T1, Epidermal growth factor receptor (Homo sapiens, UniProt P00533). Briefly: Inhibition of EGFR (unknown origin) by mobility shift assay.
A further assay deals with NCI-H1975. Briefly: Antiproliferative activity against human NCI-H1975 cells incubated for 72 hrs by MTT assay. The format is functional, cell-based. The note with it: NCI-H1975, 72 h.
In another assay the test system is NCI-H838. Briefly: Antiproliferation activity against human NCI-H838 cells incubated for 72 hrs by MTT assay. To be noted: NCI-H838, 72 h. The format is functional, cell-based.
The target in another assay is Histone deacetylase 1 (Homo sapiens, UniProt Q13547). Briefly: Inhibition of HDAC1 (unknown origin).
Chain of Histone deacetylase 1 (Q13547 whole entry): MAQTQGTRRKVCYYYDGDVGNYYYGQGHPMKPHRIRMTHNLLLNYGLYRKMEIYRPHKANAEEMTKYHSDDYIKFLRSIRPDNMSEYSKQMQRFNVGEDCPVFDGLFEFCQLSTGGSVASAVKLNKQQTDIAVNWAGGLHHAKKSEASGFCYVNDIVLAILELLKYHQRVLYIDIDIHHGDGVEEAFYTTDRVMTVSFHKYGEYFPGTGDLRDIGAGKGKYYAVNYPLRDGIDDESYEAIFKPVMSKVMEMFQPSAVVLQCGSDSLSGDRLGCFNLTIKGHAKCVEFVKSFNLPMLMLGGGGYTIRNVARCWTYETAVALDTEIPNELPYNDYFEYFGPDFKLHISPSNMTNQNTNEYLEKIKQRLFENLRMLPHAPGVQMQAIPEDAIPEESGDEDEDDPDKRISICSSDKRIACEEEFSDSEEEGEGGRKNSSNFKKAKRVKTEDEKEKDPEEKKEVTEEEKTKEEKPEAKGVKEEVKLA
The test system of another assay is A-431. Description: Antiproliferative activity against human A431 cells incubated for 72 hrs by MTT assay. The format is functional, cell-based. The note with it: A-431, 72 h.
Assay [5] deals with Histone deacetylase (Homo sapiens) (UniProt Q13547+O15379+Q9UBN7+Q92769+Q9UQL6+Q8WUI4+Q9BY41+Q96DB2+P56524+Q9UKV0+Q969S8). Briefly: Inhibition of HDAC in human NCI-H1975 cells assessed as increase in histone H3 acetylation at 2.5 uM after 1 to 12 hrs by Western blot analysis. The format is cell-based. To be noted: time lower 1.0 hrs, time upper […].
Assay [6] deals with T1, Epidermal growth factor receptor. Description: Inhibition of EGFR in human NCI-H1975 cells assessed as reduction in EGFR phosphorylation at Tyr-1173 residues at 1 uM after 48 hrs by Western blot analysis. The format is cell-based. Put shortly:
(§1)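 Cells were treated with compound for 48 h and lysed on ice for 30 min in RIPA buffer with protease and phosphatase inhibitors. Lysates were cleared at 14000 g, 4 °C, and protein quantified by BCA. Samples were boiled in loading buffer, run on 10–12% SDS-PAGE and transferred to PVDF. Membranes were blocked 2 h, incubated in primary antibody overnight at 4 °C, then in secondary antibody 2 h at room temperature.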
Background: In western blotting, separated proteins are transferred to a membrane and probed.

For assay [7] the target is unchanged. Description: Inhibition of EGFR in human NCI-H1975 cells assessed as reduction in EGFR phosphorylation at Tyr-1068 residues at 1 uM after 48 hrs by Western blot analysis. The format is cell-based. In outline: as §1

Calls of active or inactive are those of the source. The calls are words filed in the database; no cut-off is given here.

T1 sequence (P00533 whole entry): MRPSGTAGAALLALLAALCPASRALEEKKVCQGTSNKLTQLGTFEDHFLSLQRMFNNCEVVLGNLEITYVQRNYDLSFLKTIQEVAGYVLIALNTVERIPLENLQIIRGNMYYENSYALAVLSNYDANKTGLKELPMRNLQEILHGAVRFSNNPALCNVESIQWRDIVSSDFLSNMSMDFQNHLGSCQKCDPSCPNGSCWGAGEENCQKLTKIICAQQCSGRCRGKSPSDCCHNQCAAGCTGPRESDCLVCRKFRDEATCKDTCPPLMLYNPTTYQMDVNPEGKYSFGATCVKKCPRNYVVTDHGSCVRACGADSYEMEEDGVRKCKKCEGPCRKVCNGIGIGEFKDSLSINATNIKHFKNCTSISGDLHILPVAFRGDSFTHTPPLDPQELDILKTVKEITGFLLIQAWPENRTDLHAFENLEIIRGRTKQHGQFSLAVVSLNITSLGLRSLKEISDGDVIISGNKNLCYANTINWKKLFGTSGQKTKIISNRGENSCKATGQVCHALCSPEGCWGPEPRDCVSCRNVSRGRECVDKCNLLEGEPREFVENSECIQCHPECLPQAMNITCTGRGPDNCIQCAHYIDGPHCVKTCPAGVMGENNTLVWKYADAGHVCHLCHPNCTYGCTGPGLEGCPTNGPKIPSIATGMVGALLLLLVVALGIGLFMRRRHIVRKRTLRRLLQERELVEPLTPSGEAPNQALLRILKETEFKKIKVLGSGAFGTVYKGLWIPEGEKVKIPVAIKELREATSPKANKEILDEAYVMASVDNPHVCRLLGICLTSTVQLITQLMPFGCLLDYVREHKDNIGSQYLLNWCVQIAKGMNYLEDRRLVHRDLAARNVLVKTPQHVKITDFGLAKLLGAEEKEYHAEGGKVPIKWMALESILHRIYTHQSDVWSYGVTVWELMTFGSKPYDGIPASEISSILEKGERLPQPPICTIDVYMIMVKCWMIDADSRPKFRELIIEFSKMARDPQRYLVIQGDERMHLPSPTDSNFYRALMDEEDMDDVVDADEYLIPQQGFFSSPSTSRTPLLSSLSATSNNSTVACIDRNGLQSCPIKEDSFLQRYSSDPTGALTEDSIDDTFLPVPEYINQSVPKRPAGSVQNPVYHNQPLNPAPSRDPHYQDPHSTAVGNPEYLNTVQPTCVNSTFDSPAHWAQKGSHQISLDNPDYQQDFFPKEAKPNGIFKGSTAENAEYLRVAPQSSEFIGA

Take `C=CC(=O)Nc1cc2c(Nc3ccc(F)c(Cl)c3)ncnc2cc1OCc1cn(CCCCC(=O)NO)nn1`: the IC50 in assay [1] is 7.3 nM; in the assay on SK-BR-3 it was 20 µM; in the assay with A549, above 50 µM; in assay [2] it was 1.8 nM; in [3] it was 0.88 nM; in the assay on FHC, above 25 µM. For the same compound, the IC50 is above 25 µM in the assay on L02; 0.35 nM in assay [4]; 2.5 µM with NCI-H1975; above 50 µM in the assay with NCI-H838; 292 nM on Histone deacetylase 1; 15 µM with A-431.

Regarding `COc1cc2ncnc(Nc3ccc(F)c(Cl)c3)c2cc1OCCCN1CCOCC1`, the inhibition entry in assay [5] was “Active”.

As for `C=CC(=O)Nc1cc2c(Nc3ccc(OCc4cccc(F)c4)c(Cl)c3)ncnc2cc1OCc1cn(CCCCC(=O)NO)nn1`, the IC50 in assay [1] was 3.8 nM; in the assay with SK-BR-3, 16 µM; in the assay with A549, above 50 µM; in assay [2], 14 nM; in assay [3], 2.6 nM; in the assay on FHC it was above 25 µM. In addition, the IC50 in the assay with L02 is above 25 µM; in assay [4] it was 1.5 nM; in the assay with NCI-H1975, 14.5 µM; in the assay on NCI-H838, above 50 µM; against Histone deacetylase 1, above 1000 nM; with A-431 it was 18.8 µM.

Take `C=CC(=O)Nc1cc2c(Nc3cccc(Cl)c3F)ncnc2cc1OCc1cn(CCCCC(=O)NO)nn1`: the IC50 is 16 nM in assay [1]; above 50 µM in the assay with SK-BR-3; above 50 µM in the assay on A549; 17 nM in assay [2]; 1.2 nM in [3]; above 25 µM with FHC. In addition, the half-maximal inhibitory concentration (IC50) is above 25 µM with L02; 0.44 nM in [4]; 4.18 µM in the assay with NCI-H1975; above 50 µM with NCI-H838; 132 nM on Histone deacetylase 1; 15.6 µM in the assay on A-431.

As to `C=CC(=O)Nc1cc2c(Nc3ccc(F)c(Cl)c3)ncnc2cc1OCc1cn(CCC(=O)NO)nn1`, the IC50 in assay [1] was 5.4 nM; with SK-BR-3 it was above 50 µM; with A549, above 50 µM; in [2] it was 2.3 nM; in assay [3], 1.1 nM; in the assay with FHC it was above 25 µM. Besides, the 50% inhibitory concentration (IC50) in the assay with L02 was above 25 µM; in assay [4], 0.33 nM; with NCI-H1975, 4.45 µM; in the assay on NCI-H838, above 50 µM; against Histone deacetylase 1, 93 nM; in the assay with A-431, 22.1 µM.

Turning to `C=CC(=O)Nc1cc2c(Nc3ccc(OCc4cccc(F)c4)c(Cl)c3)ncnc2cc1OCc1cn(CCC(=O)NO)nn1`, the IC50 in assay [1] was 3.7 nM; with SK-BR-3, 24.8 µM; in the assay on A549, above 50 µM; in [2], 16 nM; in assay [3] it was 2.2 nM; in the assay on FHC it was above 25 µM. The IC50 with L02 was above 25 µM; in assay [4], 1.1 nM; with NCI-H1975, 21 µM; in the assay on NCI-H838, above 50 µM; against Histone deacetylase 1, above 1000 nM; with A-431, 16.3 µM.

As to `C=CC(=O)Nc1cc2c(Nc3ccc(OCc4cccc(F)c4)c(Cl)c3)ncnc2cc1OCc1cn(CCCC(=O)NO)nn1`, the half-inhibitory concentration (IC50) was 3.7 nM in [1]; 20.2 µM in the assay on SK-BR-3; above 50 µM with A549; 15 nM in assay [2]; 2.9 nM in [3]; above 25 µM in the assay with FHC. Moreover, the IC50 in the assay on L02 was above 25 µM; in assay [4], 1.8 nM; in the assay with NCI-H1975, 12 µM; in the assay on NCI-H838, above 50 µM; at Histone deacetylase 1, above 1000 nM; in the assay with A-431, 19.9 µM.

Regarding `C=CC(=O)Nc1cc2c(Nc3cccc(Cl)c3F)ncnc2cc1OCc1cn(CCC(=O)NO)nn1`, the half-inhibitory concentration (IC50) in assay [1] was 13 nM; in the assay with SK-BR-3, above 50 µM; in the assay on A549, above 50 µM; in assay [2], 8.3 nM; in assay [3] it was 1.1 nM; with FHC, above 25 µM. Also, the IC50 with L02 was above 25 µM; in [4], 0.34 nM; in the assay on NCI-H1975, 6.61 µM; in the assay on NCI-H838, above 50 µM; against Histone deacetylase 1, 44 nM; in the assay with A-431, 15 µM.

As to `O=C(CCCCCCC(=O)Nc1ccccc1)NO` [VORINOSTAT], the inhibition result in [6] and in assay [7] was “inactive” throughout. The IC50 in the assay on SK-BR-3 was 2.13 µM.

Regarding `C=CC(=O)Nc1cc2c(Nc3cccc(Cl)c3F)ncnc2cc1OCc1cn(CCCC(=O)NO)nn1`, the IC50 in [1] is 8 nM; in the assay on SK-BR-3, above 50 µM; in the assay with A549, above 50 µM; in the assay on FHC, above 25 µM; in the assay on L02 it was above 25 µM; in the assay on NCI-H1975 it was 2.8 µM. For the same compound, the concentration for half-maximal inhibition (IC50) in the assay with NCI-H838 is above 50 µM; against Histone deacetylase 1 it was 34 nM; in the assay with A-431 it was 16.9 µM.

For orientation: IC50 means the concentration that gives 50% inhibition.
